According to ChEMBL document CHEMBL3351593, “Potent nonimmunosuppressive cyclophilin inhibitors with improved pharmaceutical properties and decreased transporter inhibition” (J Med Chem, 2014):
Converted amounts (≈) assume the structure as drawn.

How the values were obtained:
Hepatitis C virus [1] = test: Antiviral activity against HCV subtype 1b in human Huh7.5 cells expressing subgenomic HCV replicons and coexpressing luciferase reporter gene; type: functional, cell-based, Hepacivirus hominis; settings: genotype 1b, Huh-7
Summary of the method: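 Stable Huh7.5 lines carrying genotype 1a or 1b subgenomic replicons with luciferase reporter, made by RNA electroporation and G418 selection. Assay run in phenol red-free DMEM without G418, sixteen half-log compound dilutions, in triplicate. Luciferase signal read after 72 h relative to DMSO controls, giving EC50.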

[2] = target: T1, Solute carrier organic anion transporter family member 1B1 (Homo sapiens, UniProt Q9Y6L6); test: Inhibition of OATP1B1 (unknown origin) expressed in CHO cells using 8-fluorescein-cAMP substrate by fluorescent photometry; type: ADME, cell-based
T1 sequence (Q9Y6L6 whole entry): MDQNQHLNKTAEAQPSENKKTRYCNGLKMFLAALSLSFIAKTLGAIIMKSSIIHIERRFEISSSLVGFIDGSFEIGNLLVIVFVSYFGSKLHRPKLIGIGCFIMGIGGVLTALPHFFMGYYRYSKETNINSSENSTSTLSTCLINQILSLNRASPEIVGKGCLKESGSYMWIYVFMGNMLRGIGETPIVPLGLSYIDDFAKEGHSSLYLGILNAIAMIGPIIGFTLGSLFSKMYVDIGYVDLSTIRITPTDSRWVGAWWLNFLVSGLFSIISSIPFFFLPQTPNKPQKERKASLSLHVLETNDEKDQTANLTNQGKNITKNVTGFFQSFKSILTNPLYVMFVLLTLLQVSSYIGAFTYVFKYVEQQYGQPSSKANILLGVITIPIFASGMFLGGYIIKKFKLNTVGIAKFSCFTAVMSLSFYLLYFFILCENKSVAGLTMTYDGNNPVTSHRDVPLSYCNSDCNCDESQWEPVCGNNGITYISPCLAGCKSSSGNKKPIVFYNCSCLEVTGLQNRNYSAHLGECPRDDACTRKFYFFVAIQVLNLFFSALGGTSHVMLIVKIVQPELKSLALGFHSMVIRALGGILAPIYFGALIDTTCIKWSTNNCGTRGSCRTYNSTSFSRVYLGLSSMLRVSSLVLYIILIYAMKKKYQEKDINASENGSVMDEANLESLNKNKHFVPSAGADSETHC
Summary of the method: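 CHO-OATP1B1 cells and vector control cells cultured 2 days, then washed and equilibrated 15 min in HBSS + 10 mM HEPES. Exposed 10 min to 2.5 μM 8-fluorescein-cAMP with inhibitor at 0−30 μM (up to 1% DMSO). Cells washed and lysed, uptake measured by fluorescence, and IC50 taken from the concentration-response curve.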

[3] = Kinetic solubility of the compound in pH 7.0 water; type: physicochemical; settings: read-out: Kinetic_solubility
[4] = target: Peptidyl-prolyl cis-trans isomerase F, mitochondrial (Homo sapiens, UniProt P30405); test: Binding affinity to human cyclophilin F by surface plasmon resonance method
Summary of the method: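 Surface plasmon resonance with biotinylated cyclophilin protein, single-cycle kinetics. Running buffer 10 mM HEPES pH 7.4, 150 mM NaCl, 0.05% P20, 3% DMSO, with inhibitor present. Compound injected at several concentrations, 1 min contact each at 50 μL/min, then 10 min final dissociation. kon, koff and KD obtained from a 1:1 binding model fit.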

Hepatitis C virus [5] = test: Antiviral activity against HCV subtype 1b in human Huh7.5 cells expressing subgenomic HCV replicons and coexpressing luciferase reporter gene in presence of 40% human serum; type: functional, cell-based, Hepacivirus hominis; settings: genotype 1b, Huh-7
Summary of the method: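 Genotype 1b luciferase replicon in Huh7.5 cells with 40% human serum added to the assay medium, in phenol red-free DMEM without G418. Sixteen half-log dilutions in triplicate. Luciferase read after 72 h relative to DMSO-treated cells, giving EC50.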

[6] = Cytotoxicity against human MT4 cells by CDCF probe based assay; type: cell-based
[7] = target: T1, Solute carrier organic anion transporter family member 1B1; test: Inhibition of OATP1B1 (unknown origin) expressed in HEK293 cells using [3H]estradiol-17beta-glucuronide substrate; type: ADME, cell-based
Summary of the method: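 Recombinant OATP1B1 or OATP1B3 expressed in HEK293 cells, with [3H]estradiol-17β-glucuronide as substrate; IC50 determined.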

[8] = target: ATP-binding cassette sub-family C member 2 (Homo sapiens, UniProt Q92887); test: Inhibition of human MRP2 expressed in Sf9 cells inside out vesicles using CDCF substrate
Summary of the method: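 Inside-out vesicles from baculovirus-infected Sf9 cells expressing hMRP2, with CDCF as probe. ATP-dependent uptake taken as uptake with ATP minus uptake with AMP. Remaining activity calculated as uptake with inhibitor divided by uptake without, and the inhibition value derived from that.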

Bile salt export pump = Bile salt export pump (Homo sapiens, UniProt O95342); test: Inhibition of BSEP (unknown origin) expressed in HEK293 cells using [3H]taurocholic acid substrate; type: ADME, cell-based
Summary of the method: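 BSEP activity in HEK293 cells, measured with [3H]taurocholic acid uptake as substrate; IC50 reported.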

[9] = target: T2, Broad substrate specificity ATP-binding cassette transporter ABCG2 (Homo sapiens, UniProt Q9UNQ0); test: Inhibition of BCRP (unknown origin) expressed in T8 cells using Bodipy FL-prazosin substrate; type: ADME, cell-based
T2 sequence (Q9UNQ0 whole entry): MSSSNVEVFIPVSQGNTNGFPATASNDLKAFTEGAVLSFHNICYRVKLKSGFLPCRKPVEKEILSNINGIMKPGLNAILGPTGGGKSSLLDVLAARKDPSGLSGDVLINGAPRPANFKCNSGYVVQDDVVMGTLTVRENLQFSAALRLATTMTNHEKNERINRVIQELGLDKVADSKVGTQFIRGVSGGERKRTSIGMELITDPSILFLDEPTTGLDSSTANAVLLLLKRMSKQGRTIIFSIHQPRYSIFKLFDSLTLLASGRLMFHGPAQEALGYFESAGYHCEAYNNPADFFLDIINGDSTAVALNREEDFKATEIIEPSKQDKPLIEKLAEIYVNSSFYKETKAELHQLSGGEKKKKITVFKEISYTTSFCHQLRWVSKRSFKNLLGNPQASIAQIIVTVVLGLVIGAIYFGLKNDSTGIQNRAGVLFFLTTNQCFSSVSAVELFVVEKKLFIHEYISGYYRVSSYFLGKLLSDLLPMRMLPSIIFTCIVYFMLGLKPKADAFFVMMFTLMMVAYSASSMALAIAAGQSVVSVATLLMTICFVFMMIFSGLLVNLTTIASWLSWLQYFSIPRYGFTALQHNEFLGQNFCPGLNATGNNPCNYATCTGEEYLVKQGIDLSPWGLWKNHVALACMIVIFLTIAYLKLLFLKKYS
Summary of the method: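 BCRP activity in T8 cells, measured with Bodipy FL-prazosin as substrate; IC50 reported.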

[10] = AUC in rat blood at 25 mg/kg, po after 72 hrs; type: ADME, organism-based; parameters: time < 72 hr, dose 25 mg/kg, route oral; settings: whole blood
Summary of the method: (§1)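 Oral dosing as a solution in MEPC: rat 25 mg/kg, dog 1 mg/kg. Blood and plasma collected separately over 0−72 h and AUC computed for each matrix.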

[11] = AUC in rat plasma at 25 mg/kg, po after 72 hrs; type: ADME, organism-based; parameters: time < 72 hr, dose 25 mg/kg, route oral; summary of the method: as §1
[12] = AUC in dog blood at 1 mg/kg, po after 72 hrs; type: ADME, organism-based, Canis lupus familiaris; parameters: time < 72 hr, dose 1 mg/kg, route oral; settings: whole blood; summary of the method: as §1

Chain of Peptidyl-prolyl cis-trans isomerase F, mitochondrial (P30405 whole entry): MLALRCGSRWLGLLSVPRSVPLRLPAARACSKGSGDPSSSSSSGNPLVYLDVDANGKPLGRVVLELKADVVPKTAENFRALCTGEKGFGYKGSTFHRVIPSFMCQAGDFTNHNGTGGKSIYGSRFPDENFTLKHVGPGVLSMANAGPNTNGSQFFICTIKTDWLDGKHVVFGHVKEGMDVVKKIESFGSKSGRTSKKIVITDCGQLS
Chain of Bile salt export pump (O95342 whole entry): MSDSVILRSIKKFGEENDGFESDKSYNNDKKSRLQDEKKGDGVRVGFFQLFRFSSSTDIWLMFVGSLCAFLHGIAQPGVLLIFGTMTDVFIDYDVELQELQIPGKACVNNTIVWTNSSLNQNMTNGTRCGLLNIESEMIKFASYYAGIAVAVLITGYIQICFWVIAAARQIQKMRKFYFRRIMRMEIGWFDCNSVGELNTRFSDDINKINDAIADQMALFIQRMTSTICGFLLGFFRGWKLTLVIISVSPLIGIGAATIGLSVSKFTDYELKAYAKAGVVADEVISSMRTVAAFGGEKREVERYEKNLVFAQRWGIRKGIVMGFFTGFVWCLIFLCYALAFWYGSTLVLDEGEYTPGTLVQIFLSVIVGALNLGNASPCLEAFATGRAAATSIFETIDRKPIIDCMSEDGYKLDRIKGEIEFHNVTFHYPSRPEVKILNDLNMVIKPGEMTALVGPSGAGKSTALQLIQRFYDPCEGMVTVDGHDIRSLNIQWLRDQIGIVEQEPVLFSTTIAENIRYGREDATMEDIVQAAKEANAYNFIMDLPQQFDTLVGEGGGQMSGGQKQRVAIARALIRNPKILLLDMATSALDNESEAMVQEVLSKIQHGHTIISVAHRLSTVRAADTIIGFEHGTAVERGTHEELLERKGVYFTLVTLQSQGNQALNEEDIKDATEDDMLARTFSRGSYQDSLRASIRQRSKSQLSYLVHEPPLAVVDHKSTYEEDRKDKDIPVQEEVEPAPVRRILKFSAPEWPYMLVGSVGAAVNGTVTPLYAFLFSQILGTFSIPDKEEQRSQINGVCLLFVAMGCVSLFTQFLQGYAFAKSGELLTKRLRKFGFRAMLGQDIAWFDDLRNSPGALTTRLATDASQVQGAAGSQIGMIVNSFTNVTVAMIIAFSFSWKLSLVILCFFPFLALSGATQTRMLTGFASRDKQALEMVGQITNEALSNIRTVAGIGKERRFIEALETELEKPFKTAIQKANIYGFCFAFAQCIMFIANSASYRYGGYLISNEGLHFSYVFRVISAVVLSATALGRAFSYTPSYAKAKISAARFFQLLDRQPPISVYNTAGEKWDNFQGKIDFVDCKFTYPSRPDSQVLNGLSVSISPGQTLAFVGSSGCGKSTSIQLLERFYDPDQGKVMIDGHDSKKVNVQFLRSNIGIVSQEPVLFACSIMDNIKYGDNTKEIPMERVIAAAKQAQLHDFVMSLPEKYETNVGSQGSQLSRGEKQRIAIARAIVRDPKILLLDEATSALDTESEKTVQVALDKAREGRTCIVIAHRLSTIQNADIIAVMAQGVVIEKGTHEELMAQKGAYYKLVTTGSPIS
Chain of ATP-binding cassette sub-family C member 2 (Q92887 whole entry): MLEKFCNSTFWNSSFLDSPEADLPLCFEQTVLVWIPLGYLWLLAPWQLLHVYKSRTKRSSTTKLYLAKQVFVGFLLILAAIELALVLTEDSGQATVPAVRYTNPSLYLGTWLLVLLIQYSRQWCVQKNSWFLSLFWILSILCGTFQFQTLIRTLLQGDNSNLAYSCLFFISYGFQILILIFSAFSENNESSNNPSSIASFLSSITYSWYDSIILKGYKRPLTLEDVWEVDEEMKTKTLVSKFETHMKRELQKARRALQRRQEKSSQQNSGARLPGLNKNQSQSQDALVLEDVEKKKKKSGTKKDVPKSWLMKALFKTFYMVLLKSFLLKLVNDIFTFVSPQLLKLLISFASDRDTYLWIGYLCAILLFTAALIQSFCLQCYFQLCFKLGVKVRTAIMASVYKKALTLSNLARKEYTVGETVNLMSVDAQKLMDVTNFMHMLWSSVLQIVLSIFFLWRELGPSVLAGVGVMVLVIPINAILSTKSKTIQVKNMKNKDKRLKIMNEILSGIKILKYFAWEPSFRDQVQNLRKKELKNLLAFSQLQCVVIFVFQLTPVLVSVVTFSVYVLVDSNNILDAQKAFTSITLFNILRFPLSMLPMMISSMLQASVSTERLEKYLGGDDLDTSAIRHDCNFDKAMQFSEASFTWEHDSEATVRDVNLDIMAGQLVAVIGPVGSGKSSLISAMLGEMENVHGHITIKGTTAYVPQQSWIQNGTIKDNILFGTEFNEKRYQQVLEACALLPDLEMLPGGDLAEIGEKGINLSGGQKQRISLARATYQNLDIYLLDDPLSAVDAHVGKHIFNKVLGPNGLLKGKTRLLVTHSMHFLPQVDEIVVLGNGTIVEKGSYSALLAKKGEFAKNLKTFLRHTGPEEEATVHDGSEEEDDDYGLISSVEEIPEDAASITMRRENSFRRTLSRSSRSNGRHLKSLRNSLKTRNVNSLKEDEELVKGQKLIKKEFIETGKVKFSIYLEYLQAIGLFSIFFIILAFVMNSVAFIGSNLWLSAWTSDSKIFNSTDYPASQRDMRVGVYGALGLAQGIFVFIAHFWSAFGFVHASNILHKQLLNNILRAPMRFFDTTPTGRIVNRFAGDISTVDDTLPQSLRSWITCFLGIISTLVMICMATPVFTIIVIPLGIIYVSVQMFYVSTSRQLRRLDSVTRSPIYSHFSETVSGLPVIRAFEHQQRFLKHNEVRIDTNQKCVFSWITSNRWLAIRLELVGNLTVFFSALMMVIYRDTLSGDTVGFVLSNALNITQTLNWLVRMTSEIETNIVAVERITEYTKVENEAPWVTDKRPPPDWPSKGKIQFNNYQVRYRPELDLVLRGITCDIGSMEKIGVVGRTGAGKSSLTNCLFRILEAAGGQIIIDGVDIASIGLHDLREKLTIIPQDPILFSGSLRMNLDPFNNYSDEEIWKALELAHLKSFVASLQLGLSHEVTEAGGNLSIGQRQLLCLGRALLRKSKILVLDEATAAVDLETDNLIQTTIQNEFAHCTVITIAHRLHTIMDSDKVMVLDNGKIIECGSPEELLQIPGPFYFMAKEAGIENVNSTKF

EC50 (Hepatitis C virus [1]) [nM] | IC50 [2] [nM] | solubility kinetic [3] [µg/mL] | Kd [4] [nM] | EC50 (Hepatitis C virus [5]) [nM] | IC50 [7] [nM] | Ki [8] [nM] | IC50 [9] [nM] | AUC at 72 h [10] [µM·h] | AUC at 72 h [11] [µM·h] | AUC at 72 h [12] [µM·h] | Structure (SMILES) | CC50 [6] [nM] | IC50 (Bile salt export pump) [nM]
40 | 6100 | 1100 (≈ 818 µM) | 0.9 | 42 | 1200 | 140000 | > 25000 | 58.4 | 5.8 | 22.1 | C/C=C/C[C@@H](C)[C@@H](O)[C@H]1C(=O)N[C@@H](CC)C(=O)N(C)[C@H](C)C(=O)N(C)[C@@H]([C@@H](C)CN2CCN(CCOC)CC2)C(=O)N[C@@H](C(C)C)C(=O)N(C)[C@@H](CC(C)C)C(=O)N[C@@H](C)C(=O)N[C@H](C)C(=O)N(C)[C@@H](CC(C)C)C(=O)N(C)[C@@H](CC(C)C)C(=O)N(C)[C@@H](C(C)C)C(=O)N1C | > 50000 | 1600
46 | 800 | < 5 | 1 | 116 | 180 | 18000 | 2500 | 22.1 | 2.3 | 2.19 | C/C=C/C[C@@H](C)[C@@H](O)[C@H]1C(=O)N[C@@H](CC)C(=O)N(C)[C@H](C)C(=O)N(CC)[C@@H](C(C)C)C(=O)N[C@@H](C(C)C)C(=O)N(C)[C@@H](CC(C)C)C(=O)N[C@@H](C)C(=O)N[C@H](C)C(=O)N(C)[C@@H](CC(C)C)C(=O)N(C)[C@@H](CC(C)C)C(=O)N(C)[C@@H](C(C)C)C(=O)N1C [ALISPORIVIR] | > 20000 | 110
